This note sets out measurements from PMC6146380 (Acta Pharmaceutica Sinica. B, 2018).

Where a name gives a salt, the structure may show the parent alone. Read-outs that look alike come from different tables or passages of the source.

The test system of data set [1] is A549 cells. The data set can be described thus: MTT cytotoxicity assay. It is filed as cell-based, human. The note with it: read-out: IC50 (in vitro cytotoxicity). In outline:
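A549 cells seeded at 5 × 10³/well in DMEM with 10% FBS and antibiotics, preincubated 24 h at 37 °C, 5% CO₂. Test drug in PBS added at various concentrations for 48 h; untreated controls received fresh medium. MTT (5 mg/mL stock) added for 4 h, formazan dissolved in DMSO, absorbance read at 490 nm. Triplicate measurements.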

For another data set, the system named is HUVEC. Kind of data set: Cellular uptake of FITC-labeled peptides by flow cytometry, HUVEC. It counts as cell-based, human. The note with it: 5 × 10^−6 mol/L, 4 h. The method in brief: (§1)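 Cells grown in DMEM with 10% FBS at 37 °C, 5% CO₂. Seeded at 8 × 10⁴ cells/well and incubated overnight. FITC-labeled peptides (N-terminal Cys–maleimide-FITC) added at a final 5 × 10⁻⁶ mol/L for 4 h. Cells then trypsinized, centrifuged, resuspended in PBS and analysed by flow cytometry. Fluorescence signal compared between labeled peptides.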

A further data set concerns C6 cells. The data set can be described thus: Cellular uptake of FITC-labeled peptides by flow cytometry, C6. It is filed as cell-based, rat. The note with it: 5 × 10^−6 mol/L, 4 h. The method in brief: as §1
The next data set concerns U87 cells. The data set can be described thus: Cellular uptake of FITC-labeled peptides by flow cytometry, U87. The note with it: 5 × 10^−6 mol/L, 4 h. It is filed as cell-based, human. In outline:
as §1

Data set [2] has as its system A549 cells. Kind of data set: Cellular uptake of FITC-labeled peptides by flow cytometry, A549. It is filed as cell-based, human. To be noted: 5 × 10^−6 mol/L, 4 h. The method in brief:
as §1

Consider `N.N.O=C([O-])C1(C(=O)[O-])CCC1.[Pt+2]` [carboplatin], for which the IC50 in the data set with A549 cells [1] (A549 cells, MTT assay, 48 h treatment, triplicate) worked out at 138 µM.

Consider `Nc1ccn([C@@H]2O[C@H](CO)[C@@H](O)C2(F)F)c(=O)n1` [gemcitabine, Gemcitabine hydrochloride], for which, in the data set with A549 cells [1] (Homo sapiens, A549, 48 h), the IC50 is 4.83 µM.

FITC-D(CRGERPPR): in the data set with HUVEC, the “mean fluorescent intensity, times higher than that of FITC-CRGERPPR” value (“mean fluorescent intensity … of FITC-CRGERPPR” below) is recorded as around 13.1 times and the “mean fluorescent intensity, times higher than that of FITC-D(CRPPREGR)” value came out at 5.7 times. In addition, in the data set with C6 cells, the “mean fluorescent intensity, times higher than FITC-D(CRPPREGR)” value is given as 2.9 times and the “mean fluorescent intensity … of FITC-CRGERPPR” value is on record as 5.4 times. For the same molecule, in the data set on U87 cells, the “mean fluorescent intensity, times higher than FITC-D(CRPPREGR)” value turned out to be 3.5 times and the “mean fluorescent intensity … of FITC-CRGERPPR” value was found to be 3.3 times. In addition, in the data set on A549 cells [2], the “FITC-positive ratio, times higher than that of FITC-CRGERPPR” value is given as 1.6 times and the “FITC-positive ratio, times higher than that of FITC-D(CRPPREGR)” value worked out at 1.3 times.
